Assay results from ChEMBL document CHEMBL2021841, “The design and synthesis of potent, selective benzodiazepine sulfonamide bombesin receptor subtype 3 (BRS-3) agonists with an increased barrier of atropisomerization” (Bioorg Med Chem, 2012).

Experiments:
[1] = target: T1, Bombesin receptor subtype-3 (Homo sapiens, UniProt P32247); experiment: Displacement of 125I-dY-peptide from human BRS3 expressed in NFAT-CHO cells after 2 hrs by liquid scintillation counting; type: cell-based
T1 sequence (P32247 whole entry): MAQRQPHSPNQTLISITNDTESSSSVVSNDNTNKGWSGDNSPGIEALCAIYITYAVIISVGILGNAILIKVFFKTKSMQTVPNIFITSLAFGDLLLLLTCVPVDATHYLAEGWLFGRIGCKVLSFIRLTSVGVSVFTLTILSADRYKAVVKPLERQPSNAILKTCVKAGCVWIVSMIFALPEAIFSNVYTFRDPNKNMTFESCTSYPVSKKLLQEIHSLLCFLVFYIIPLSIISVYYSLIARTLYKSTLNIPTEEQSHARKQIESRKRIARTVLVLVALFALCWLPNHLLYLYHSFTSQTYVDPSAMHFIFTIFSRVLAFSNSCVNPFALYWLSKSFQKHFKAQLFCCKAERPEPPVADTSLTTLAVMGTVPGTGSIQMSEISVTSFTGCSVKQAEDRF

[2] = target: T1, Bombesin receptor subtype-3; experiment: Agonist activity at human BRS3 expressed in human HEK293AEQ cells measured for 10 mins by aequorin bioluminescence assay; type: functional, cell-based
[3] = target: T2, Bombesin receptor subtype-3 (Homo sapiens) (UniProt P32247); experiment: Agonist activity at human BRS3 expressed in human HEK293AEQ cells measured for 10 mins by aequorin bioluminescence assay relative to dY-peptide; type: functional, cell-based
T2 sequence (whole entry): T1 sequence (P32247 whole entry)
Summary of the method: (§1)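 Same aequorin read-out in HEK293AEQ cells expressing human or mouse BRS3. Compounds were titrated in ECB buffer with 0.5% DMSO final, and coelenterazine-loaded cells were injected. Luminescence was integrated over 10 min. The value is maximal activation expressed as a percentage of the maximal response to dY-peptide.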

[4] = target: T3, Bombesin receptor subtype-3 (Mus musculus, UniProt O54798); experiment: Agonist activity at mouse BRS3 expressed in human HEK293AEQ cells measured for 10 mins by aequorin bioluminescence assay; type: functional, cell-based
T3 sequence (O54798 whole entry): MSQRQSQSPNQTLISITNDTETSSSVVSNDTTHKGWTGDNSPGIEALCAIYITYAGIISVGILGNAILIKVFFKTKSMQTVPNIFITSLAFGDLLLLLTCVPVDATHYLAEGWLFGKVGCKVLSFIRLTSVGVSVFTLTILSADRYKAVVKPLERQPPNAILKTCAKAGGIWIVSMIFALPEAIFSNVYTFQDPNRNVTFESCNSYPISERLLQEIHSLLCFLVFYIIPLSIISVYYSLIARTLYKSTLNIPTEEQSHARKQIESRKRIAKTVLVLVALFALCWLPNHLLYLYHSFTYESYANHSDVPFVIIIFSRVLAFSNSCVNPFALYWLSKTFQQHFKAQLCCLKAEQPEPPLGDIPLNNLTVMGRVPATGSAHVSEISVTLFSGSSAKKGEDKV

[5] = target: T4, Bombesin receptor subtype-3 (Mus musculus) (UniProt O54798); experiment: Agonist activity at mouse BRS3 expressed in human HEK293AEQ cells measured for 10 mins by aequorin bioluminescence assay relative to dY-peptide; type: functional, cell-based; summary of the method: as §1
T4 sequence (whole entry): T3 sequence (O54798 whole entry)

[6] = Plasma clearance in Sprague-Dawley rat at 0.5 mg/kg, iv; type: ADME, organism-based; parameters: dose 0.5 mg/kg, route intravenous
Summary of the method: (§2)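 Sprague Dawley rats received 0.5 mg/kg iv. Plasma clearance and half-life were calculated from the plasma profile.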

[7] = Half life in Sprague-Dawley rat at 0.5 mg/kg, iv; type: ADME, organism-based; parameters: dose 0.5 mg/kg, route intravenous; conditions: in vivo; summary of the method: as §2
Rattus norvegicus = experiment: Dose normalized AUC in Sprague-Dawley rat at 1 mg/kg, po; type: ADME, organism-based; parameters: dose 1 mg/kg, route oral; conditions: in vivo
Summary of the method: (§3)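 Sprague Dawley rats were dosed 1 mg/kg po. Dose-normalized oral AUC and oral bioavailability were calculated.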

[8] = Oral bioavailability in Sprague-Dawley rat at 1 mg/kg; type: ADME, organism-based; conditions: in vivo; summary of the method: as §3
[9] = Half life of the compound in ethanol at 60 degC by CD spectroscopy; type: physicochemical

CC(C)(O)c1nc(C(C)(C)c2cccc3c2N(S(=O)(=O)c2ccc(OC(F)(F)F)cc2)Cc2ccc(C(F)(F)F)nc2N3)no1
IC50 [1]: 1.4 nM | EC50 [2]: 64 nM | Activity [3]: 97% | EC50 [4]: 67 nM | Activity [5]: 105% | clearance [6]: 12 mL/min/kg | half-life [7]: 3.1 h | AUC/dose (Rattus norvegicus): 2.6 µM·kg·h/mg | bioavailability [8]: 100% | half-life [9]: > 250 h

CC(C)(O)c1nc(-c2cccc3c2N(S(=O)(=O)c2ccc(OC(F)(F)F)cc2)Cc2ccc(C(F)(F)F)nc2N3)no1
IC50 [1]: 3.6 nM | EC50 [2]: 73 nM | Activity [3]: 106% | EC50 [4]: 130 nM | clearance [6]: 16 mL/min/kg | half-life [7]: 11 h | AUC/dose (Rattus norvegicus): 1.6 µM·kg·h/mg | bioavailability [8]: 93% | half-life [9]: 2.2 h

CC(C)(C(N)=O)c1cccc2c1N(S(=O)(=O)c1ccc(OC(F)(F)F)cc1)Cc1ccc(C(F)(F)F)nc1N2
IC50 [1]: 0.5 nM | EC50 [2]: 26 nM | Activity [3]: 90% | EC50 [4]: 27 nM | Activity [5]: 98% | clearance [6]: 33 mL/min/kg | half-life [7]: 1.6 h | AUC/dose (Rattus norvegicus): 0.3 µM·kg·h/mg | bioavailability [8]: 31%

CC(C)(O)c1nc(C2(c3cccc4c3N(S(=O)(=O)c3ccc(OC(F)(F)F)cc3)Cc3ccc(C(F)(F)F)nc3N4)CCC2)no1
IC50 [1]: 0.6 nM | EC50 [2]: 82 nM | Activity [3]: 97% | EC50 [4]: 76 nM | Activity [5]: 99% | clearance [6]: 21 mL/min/kg | half-life [7]: 2.9 h | AUC/dose (Rattus norvegicus): 0.6 µM·kg·h/mg | bioavailability [8]: 49% | half-life [9]: > 250 h

CNC(=O)C1(c2cccc3c2N(S(=O)(=O)c2ccc(OC(F)(F)F)cc2)Cc2ccc(C(F)(F)F)nc2N3)CCC1
IC50 [1]: 2.1 nM | EC50 [2]: 15 nM | Activity [3]: 106% | EC50 [4]: 22 nM | Activity [5]: 112% | clearance [6]: 25 mL/min/kg | half-life [7]: 1.7 h | AUC/dose (Rattus norvegicus): 0.69 µM·kg·h/mg | bioavailability [8]: 60%

NC(=O)C1(c2cccc3c2N(S(=O)(=O)c2ccc(OC(F)(F)F)cc2)Cc2ccc(C(F)(F)F)nc2N3)CCC1
IC50 [1]: 0.5 nM | EC50 [2]: 21 nM | Activity [3]: 95% | EC50 [4]: 22 nM | Activity [5]: 100% | clearance [6]: 31 mL/min/kg | half-life [7]: 0.8 h | AUC/dose (Rattus norvegicus): 0.3 µM·kg·h/mg | bioavailability [8]: 32% | half-life [9]: > 250 h
